Our source for the MIC and Activity values is ChEMBL document CHEMBL1287641, “Synthesis, characterization and anti-microbial studies of some novel 2,4-disubstituted thiazoles” (2010).

Each structure is given as a SMILES string. Values after ≈ are worked out from the molar mass of the structure shown. Active and inactive are the calls of the source.

The test system of test [1] is Staphylococcus aureus. Description: Antibacterial activity against Staphylococcus aureus after 16 hrs by serial dilution method. In kind it is functional. In short, it runs like this: (§1)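 Broth tube serial dilution MIC. Test compounds were stocked at 1 mg/mL in DMF and twofold diluted in trypticase soya broth across six tubes. Each organism was grown 6 h at 37 °C, adjusted to […] (10⁸ cfu/mL) and diluted to 10⁵ cfu/mL; 1 mL was added per tube. Tubes were incubated 16 h at 37 °C. MIC was read as the concentration giving no visible growth. Inoculum and broth controls were included.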

Test [2] relates to Bacillus subtilis. Kind of test: Antibacterial activity against Bacillus subtilis after 16 hrs by serial dilution method. In kind it is functional. In short, it runs like this: as §1
Test [3] has as its system Escherichia coli. Kind of test: Antibacterial activity against Escherichia coli after 16 hrs by serial dilution method. In kind it is functional. Put shortly:
as §1

Test [4] concerns Pseudomonas aeruginosa. Description: Antibacterial activity against Pseudomonas aeruginosa after 16 hrs by serial dilution method. In kind it is functional. In short, it runs like this:
as §1

The subject of test [5] is Staphylococcus aureus. Description: Antibacterial activity against Staphylococcus aureus at 1.6125 to 50 ug/ml after 16 hrs by serial dilution method. In kind it is functional, organism-based. In short, it runs like this:
as §1

The test system of test [6] is Bacillus subtilis. Kind of test: Antibacterial activity against Bacillus subtilis at 1.6125 to 50 ug/ml after 16 hrs by serial dilution method. In kind it is functional, organism-based. Put shortly: as §1
Test [7] concerns Escherichia coli. Kind of test: Antibacterial activity against Escherichia coli at 1.6125 to 50 ug/ml after 16 hrs by serial dilution method. In kind it is functional, organism-based. Put shortly: as §1
In test [8] the test system is Pseudomonas aeruginosa. Description: Antibacterial activity against Pseudomonas aeruginosa at 1.6125 to 50 ug/ml after 16 hrs by serial dilution method. In kind it is functional, organism-based. Put shortly:
as §1

One may read the MIC as the smallest concentration in the dilution series that meets the test's criterion for growth inhibition. Consider `O=c1oc2ccccc2cc1-c1csc(N/N=C/c2c[nH]nc2-c2cc(Cl)sc2Cl)n1`, for which the MIC in the test with Staphylococcus aureus [1] worked out at 1.61 mg/L (≈ 3.3 µM); in the test with Bacillus subtilis [2], 1.61 mg/L (≈ 3.3 µM); against Escherichia coli [3], 3.12 mg/L (≈ 6.4 µM); with Pseudomonas aeruginosa [4], 1.61 mg/L (≈ 3.3 µM).

Consider `O=c1oc2ccccc2cc1-c1csc(N/N=C/c2c[nH]nc2-c2ccc(-c3ccccc3)cc2)n1`, for which the outcome in the test on Staphylococcus aureus [5], in the test with Bacillus subtilis [6], in the test with Escherichia coli [7] and with Pseudomonas aeruginosa [8] was inactive.

With `O=c1oc2ccc(Br)cc2cc1-c1csc(N/N=C/c2c[nH]nc2-c2cc(Cl)sc2Cl)n1`, the MIC against Staphylococcus aureus [1], against Bacillus subtilis [2], against Escherichia coli [3] and in the test on Pseudomonas aeruginosa [4] was 1.61 mg/L (≈ 2.84 µM) in each case.

Consider `CO/N=C(\C(=O)N[C@@H]1C(=O)N2C(C(=O)O)=C(CSc3nc(=O)c(O)nn3C)CS[C@H]12)c1csc(N)n1` [CEFTRIAXONE], for which the MIC against Staphylococcus aureus [1] is 3.12 mg/L (≈ 5.63 µM); in the test on Bacillus subtilis [2], 1.61 mg/L (≈ 2.91 µM); against Escherichia coli [3] it was 1.61 mg/L (≈ 2.91 µM); in the test with Pseudomonas aeruginosa [4] it was 1.61 mg/L (≈ 2.91 µM).

Consider `Clc1ccc(-c2csc(N/N=C/c3c[nH]nc3-c3ccc(Cl)cc3Cl)n2)c(Cl)c1`, for which the MIC against Staphylococcus aureus [1] worked out at 3.12 mg/L (≈ 6.47 µM); against Escherichia coli [3], 50 mg/L (≈ 103 µM). Also, the outcome in the test on Bacillus subtilis [6] and in the test on Pseudomonas aeruginosa [8] was inactive.

Turning to `O=c1oc2ccc(Br)cc2cc1-c1csc(N/N=C/c2c[nH]nc2-c2ccc(Cl)cc2Cl)n1`, the MIC with Staphylococcus aureus [1] was found to be 3.12 mg/L (≈ 5.57 µM); against Bacillus subtilis [2] it was 3.12 mg/L (≈ 5.57 µM); against Escherichia coli [3], 1.61 mg/L (≈ 2.87 µM); in the test with Pseudomonas aeruginosa [4] it was 1.61 mg/L (≈ 2.87 µM).

Regarding `O=c1oc2ccc(Br)cc2cc1-c1csc(N/N=C/c2c[nH]nc2-c2ccc(-c3ccccc3)cc2)n1`, the outcome in the test on Staphylococcus aureus [5], in the test on Bacillus subtilis [6], in the test with Escherichia coli [7] and with Pseudomonas aeruginosa [8] was inactive.

As for `Clc1ccc(-c2csc(N/N=C/c3c[nH]nc3-c3ccc(-c4ccccc4)cc3)n2)c(Cl)c1`, the result with Staphylococcus aureus [5], in the test with Bacillus subtilis [6], in the test with Escherichia coli [7] and in the test with Pseudomonas aeruginosa [8] was inactive.

Take `Clc1ccc(-c2csc(N/N=C/c3c[nH]nc3-c3cc(Cl)sc3Cl)n2)c(Cl)c1`: the MIC against Staphylococcus aureus [1] came out at 3.12 mg/L (≈ 6.39 µM); with Bacillus subtilis [2], 1.61 mg/L (≈ 3.3 µM); with Escherichia coli [3] it was 1.61 mg/L (≈ 3.3 µM); against Pseudomonas aeruginosa [4], 1.61 mg/L (≈ 3.3 µM).

Turning to `CSc1ccc(-c2n[nH]cc2/C=N/Nc2nc(-c3cc4cc(Br)ccc4oc3=O)cs2)cc1`, the result in the test with Staphylococcus aureus [5], in the test on Bacillus subtilis [6], with Escherichia coli [7] and in the test with Pseudomonas aeruginosa [8] was inactive.

In the case of `CSc1ccc(-c2n[nH]cc2/C=N/Nc2nc(-c3cc4ccccc4oc3=O)cs2)cc1`, the result in the test on Staphylococcus aureus [5], in the test with Bacillus subtilis [6], with Escherichia coli [7] and in the test on Pseudomonas aeruginosa [8] was inactive.

With `CSc1ccc(-c2n[nH]cc2/C=N/Nc2nc(-c3ccc(Cl)cc3Cl)cs2)cc1`, the result in the test with Staphylococcus aureus [5] was inactive. For the same molecule, the minimum inhibitory concentration (MIC) with Bacillus subtilis [2], in the test with Escherichia coli [3] and against Pseudomonas aeruginosa [4] was 50 mg/L (≈ 109 µM) throughout.

As to `O=c1oc2ccccc2cc1-c1csc(N/N=C/c2c[nH]nc2-c2ccc(Cl)cc2Cl)n1`, the MIC in the test with Staphylococcus aureus [1] turned out to be 3.12 mg/L (≈ 6.48 µM); in the test on Bacillus subtilis [2], 1.61 mg/L (≈ 3.34 µM); in the test with Escherichia coli [3], 1.61 mg/L (≈ 3.34 µM); in the test on Pseudomonas aeruginosa [4], 1.61 mg/L (≈ 3.34 µM).
